From PubChem BioAssay
The entries come from a sample that favours hits as a whole.
UPR CHOP act: apoptotic UPR (CHOP) activation. CHO-CHOP luciferase reporter, luminescence; percent of tunicamycin response over DMSO baseline. activation, % at 10 µM. 0.34% of 330,000 active. AID 449763;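 active = at 10 µM dose, activation of 40% or more, normalized to positive control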
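Material: CHO-CHOP cells, stable luciferase reporter of PERK-eIF2a-CHOP signalling; quantity: 500 reporter cells seeded per well; buffer or medium: F12 medium containing 10% fetal bovine serum; compound: one dose, 10 µM in 0.5% DMSO; incubation: 6 h compound treatment, 37 °C; measured by: Steady-Glo luciferase luminescence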
Jurkat NFkB inh: lowers PMA/ionomycin-induced NF-kB signal in Jurkat cells; inhibition, % at 4 µM; PMA/ionomycin-induced NF-kB luciferase reporter, luminescence; 0.53% of 330,000 active; in the data active = inhibition above about 50%
697 NFkB inh: inhibitors of the PMA/ionomycin-induced NF-kB reporter in 697 B cells; 697 B-cell NF-kB luciferase reporter, 16 h; 0.33% of 330,000 active; inhibition, % at 4 µM; in the data active = inhibition above about 35%
UPR XBP1 act: adaptive UPR (XBP1) activation | CHO-XBP1 luciferase reporter, IRE1-XBP1 UPR activation, luminescence; percent of tunicamycin response, DMSO as zero | activation, % at 20 µM | 0.33% of 330,000 active;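 active = versus positive control, 20 µM dose yields 30% or more activation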
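Material: CHO-XBP1 cells stably carrying IRE1-XBP1-driven luciferase reporter | Medium: F12 with 10% serum | Compound dosing: 20 µM single concentration, DMSO 1% | Incubation: Overnight seeding at 37 °C, 6 h compound treatment at 37 °C | Detection: Steady-Glo luminescence read | Read-out basis: % activation of reporter signal versus tunicamycin and DMSO controls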
CHOP inhibitor: CHOP inhibition in unfolded protein response | CHO-K1 CHOP-promoter luciferase, tunicamycin-induced, 15-18 h | inhibition, % at 10 µM | 3.8% of 220,000 active;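 active = compounds that reduced the stress-induced luciferase reporter signal by more than about 70% of percent inhibition, limit read from the data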
Jurkat NFkB conf: lowers PMA/ionomycin-induced NF-kB signal in Jurkat cells | shares compounds with Jurkat NFkB inh | Jurkat NF-kB luciferase, 16 h | inhibition, % at 4 µM | 27% of 2,700 active;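 active = inhibition reaching about 45% at 4 µM in either replicate, limit read from the data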
Of the large screens only hits and unclear results are named; the others gave an inactive call (follow-up assays come after a bar, where shown).

O=C(Nc1ccc(C2SCCS2)cc1)c1ccccc1	none | Jurkat NFkB conf inactive
Nc1ncc(-c2nnnn2-c2ccc(Cl)cc2)c(-c2ccc(Cl)cc2)n1	Jurkat NFkB inh 56.2 | Jurkat NFkB conf inactive
Clc1ccc(CSc2nncn2-c2ccc3c(c2)OCCO3)cc1	Jurkat NFkB inh 57.7 | Jurkat NFkB conf inactive
Cc1n(N)c2ccccc2[n+]1CC(=O)c1ccccc1	none
Cc1cc(C)n(CC(=O)NNC(=O)c2ccc(NC(=O)CC#N)cc2)n1	none (no result: CHOP inhibitor)
COc1ccc(N(S(=O)(=O)c2ccccc2)S(=O)(=O)c2ccccc2)c(N)c1	Jurkat NFkB inh 50.6 (no result: CHOP inhibitor) | Jurkat NFkB conf inactive
Cc1cc(C)c(NC(=O)CSc2nc3ccc(NC(=O)CSc4nnnn4Cc4ccccc4)cc3s2)c(C)c1	none (no result: CHOP inhibitor)
CN1CCN(CCCNC(=O)CCCOc2cc(=O)n(C)c3ccccc23)CC1	none
O=C(O)C(Cc1ccccc1)N1C(=O)/C(=C/c2ccccc2)SC1=S (configuration not stated)	none
CCCSc1nnc(Sc2nnnn2-c2ccccc2)s1	Jurkat NFkB inh 86.6 (no result: CHOP inhibitor) | Jurkat NFkB conf 60.8
Cc1cc(F)ccc1S(=O)(=O)N1CCCOC1CNC(=O)C(=O)NCCCN1CCOCC1 (configuration not stated)	none (no result: CHOP inhibitor)
CCS(=O)(=O)c1ccc2oc(SCC(=O)N3CCCCC3)nc2c1	none
Cc1ccc(-n2nnnc2-c2cnc3ccc(Cl)cc3c2-c2ccccc2)cc1	Jurkat NFkB inh 58.6 | Jurkat NFkB conf inactive
CC(=O)NC12CC3CC(C1)CC(C(=O)OCC(=O)c1ccc4c(c1)OCCO4)(C3)C2	none | Jurkat NFkB conf inactive
Cc1ccnc(Nc2nc(-c3ccc(O)cc3)cs2)c1	none (no result: CHOP inhibitor)
S=C(NC1CCCCCC1)NC1CCCC1	none
COc1ccc(NS(=O)(=O)c2cc(NC(=O)c3ccco3)ccc2N2CCCC2)cc1	Jurkat NFkB inh 61.7 | Jurkat NFkB conf inactive
CC(C)=CC1C(C(=O)Nc2ccc(S(=O)(=O)N3CCOCC3)cc2)C1(C)C (configuration not stated)	none (no result: CHOP inhibitor)
Cc1ccc(SCC(=O)N2N=CCC2c2ccccc2)cc1 (configuration not stated)	none
COc1ccccc1C(=O)NCC(c1cccs1)N1CCc2ccccc21 (configuration not stated)	none (no result: CHOP inhibitor)
O=C(O)c1ccc(N/N=C/c2ccc3c(c2)OCO3)cc1	Jurkat NFkB inh 75.2, CHOP inhibitor 93.5 | Jurkat NFkB conf inactive
Nc1nc(-c2ccccc2)cc(N2CCCCC2)n1	Jurkat NFkB inh 54.8 (no result: CHOP inhibitor) | Jurkat NFkB conf inactive
CN1CCN(c2ccc(NC(=O)c3ccc(-c4ccccc4F)o3)cc2)CC1	none (no result: CHOP inhibitor) | Jurkat NFkB conf inactive
N#Cc1ccc(C(=O)Nc2ccc3ccccc3c2)cc1	none (no result: CHOP inhibitor) | Jurkat NFkB conf inactive
O=C(Nc1ccc(Cl)c(Cl)c1)c1ccccc1	none (no result: CHOP inhibitor) | Jurkat NFkB conf inactive
CCn1c(Cn2nnc(-c3ccccc3)n2)nnc1SCC(=O)N1CCOCC1	none
COc1ccc(CCN(C)C(=O)c2ccc(C)c(S(=O)(=O)N3CCCCC3)c2)cc1OC	none (no result: CHOP inhibitor)
CC(=O)Nc1ccc(-c2cc3ccccc3o2)cc1	none | Jurkat NFkB conf inactive
COc1ccc(NC(=O)c2ccc3ccccc3c2)cc1	none (no result: CHOP inhibitor) | Jurkat NFkB conf inactive
COc1ccccc1N1CCN(C(=O)c2ccccc2N(C)S(=O)(=O)c2ccc(C)cc2)CC1	none (no result: CHOP inhibitor)
CCCc1cc(C(=O)Nc2cc(C)ccc2O)no1	Jurkat NFkB inh 92.2 (no result: CHOP inhibitor) | Jurkat NFkB conf 60.9
CC(=O)NC12CC3CC(C1)CC(C(=O)OCC(=O)c1cc(C)n(C)c1C)(C3)C2	none (no result: CHOP inhibitor) | Jurkat NFkB conf inactive
Brc1cccc(OCCCNC2CCCC2)c1	none (no result: CHOP inhibitor)
COc1nc(-c2cccs2)cc(-c2ccc(C)cc2)c1C#N	Jurkat NFkB inh 57.0 | Jurkat NFkB conf inactive
COc1ccc(NS(=O)(=O)c2cc(NC(=O)c3sccc3C)ccc2N2CCOCC2)cc1	Jurkat NFkB inh 50.5 | Jurkat NFkB conf inactive
O=C(Nc1ccc2ccccc2c1)c1cnccn1	none | Jurkat NFkB conf inactive
O=C1COc2ccc(C(=O)CSc3nc4ccccc4c(=O)n3-c3ccc(Cl)c(Cl)c3)cc2N1	none
Cc1ccc(O)c(NC(=O)c2cc(-c3ccccc3)on2)c1	Jurkat NFkB inh 86.1 (no result: CHOP inhibitor) | Jurkat NFkB conf inactive
C[C@H](CO)N1C[C@H](C)[C@@H](CN(C)C(=O)Nc2ccc(C(F)(F)F)cc2)Oc2ccc(NS(=O)(=O)c3ccccc3)cc2C1=O	none (no result: CHOP inhibitor)
COc1cc(C(=O)N/N=C/c2cc([N+](=O)[O-])cs2)cc(OC)c1OC	Jurkat NFkB inh 67.4 | Jurkat NFkB conf inactive
